Screening results deposited in PubChem BioAssay by The Scripps Research Institute Molecular Screening Center.
Rows were chosen to be rich in hits. Some 2.6% of all compounds tested hit in one or more screens of this group.
TCR-CD3 inh: inhibitors of human TCR-CD3 interaction, primary screen, biochemical, fluorescence, TAMRA-labeled TCR probe; hit rate 0.37% among 360,000; T-cell receptor (TCR); inhibition, % at 9.4 µM; in the data active = inhibition above about 19%;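 note: recombinant mutant TCR 2C K166C tagged with TAMRA read by polarization; 0% = receptor in buffer alone and 100% = receptor with positive control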
HTRA1 inh: HTRA1 serine protease inhibitors, primary screen, biochemical, fluorescence polarization, HTS; Q92743; hit rate 0.5% among 340,000; AID 504803, 2011; inhibition, % at 5.96 µM; recombinant HTRA1, FP-rhodamine activity-based probe; in the data active = inhibition above about 36%;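 note: 0% = enzyme with DMSO and 100% = wells lacking enzyme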
PRMT1 inh: PRMT1 methyltransferase inhibitors, primary screen, biochemical, fluorescence polarization | recombinant PRMT1, activity-based probe fluorescence polarization | hit rate 1.3% among 370,000 | Protein arginine N-methyltransferase 1 (Homo sapiens), Q99873 | AID 652257, 2013 | inhibition, % at 2.79 µM;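 active = inhibition above about 21% made by adding two undisclosed values, limit read from the data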
mABHD4 FP: ABHD4 inhibitors, primary screen, biochemical, fluorescence polarization, mouse. (Lyso)-N-acylphosphatidylethanolamine lipase (Mus musculus), Q8VD66. purified mABHD4, FP-Rh probe fluorescence polarization. inhibition, % at 8.92 µM. hit rate 0.54% among 370,000. AID 720543, 2013;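 active = inhibition exceeding the mean over every tested compound plus 3 SD, cut at about 30% in these data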;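 note: 0% = plate median of compound wells and 100% = S159A mutant with DMSO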
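Assay system: mABHD4 protein; medium: HEPES pH 7.0, NaCl, Pluronic buffer; dosing: 8.92 µM, single dose; schedule: 45 min + 60 min at 25 °C; signal: FP readout, ex 525 nm / em 598 nm; read-out: normalized percent inhibition of probe labeling; repeats: single replicate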
SIAE primary: human SIAE inhibitors, primary screen, biochemical, fluorescence polarization, FP-Rh probe, 1536-well HTS; hit rate 0.69% among 370,000; inhibition, % at 9.66 µM; Sialate O-acetylesterase (Homo sapiens), Q9HAT2; SIAE FP-Rh probe binding;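 active = inhibition above a cutoff: mean of compounds within the control limits plus 3 SD of those, cut at about 17% in these data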;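 note: 0% = plate median of compound wells and 100% = probe without SIAE protein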
Target sequence (Q9HAT2 whole entry, looked up): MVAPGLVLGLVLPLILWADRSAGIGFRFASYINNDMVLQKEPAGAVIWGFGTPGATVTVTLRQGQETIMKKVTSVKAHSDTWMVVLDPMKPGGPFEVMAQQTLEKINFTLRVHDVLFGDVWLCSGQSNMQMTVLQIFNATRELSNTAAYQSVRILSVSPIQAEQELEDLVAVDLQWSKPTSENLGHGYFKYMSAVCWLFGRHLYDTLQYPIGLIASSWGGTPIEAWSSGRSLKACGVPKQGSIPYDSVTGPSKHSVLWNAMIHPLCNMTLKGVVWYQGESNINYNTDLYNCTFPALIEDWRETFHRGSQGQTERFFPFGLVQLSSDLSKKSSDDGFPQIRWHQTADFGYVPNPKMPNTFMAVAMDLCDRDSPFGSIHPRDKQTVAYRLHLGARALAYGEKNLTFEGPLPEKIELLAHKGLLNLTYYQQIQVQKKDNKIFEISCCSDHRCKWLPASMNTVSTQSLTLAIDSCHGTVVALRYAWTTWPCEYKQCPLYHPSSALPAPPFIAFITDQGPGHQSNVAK
SIAE inh conf: human SIAE inhibitors, retest, confirmation, biochemical, fluorescence polarization, FP-Rh probe, triplicate; shares compounds with SIAE primary; SIAE FP-Rh activity-based probe; inhibition, % at 9.66 µM; hit rate 13% among 2,300; AID 1117263, 2014;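 active = mean inhibition of the replicates above the hit cutoff set in the primary screen, cut at about 17% in these data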;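 note: 0% = SIAE with DMSO and probe and 100% = probe without SIAE; inhibitors lower polarization as more probe stays unbound to SIAE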
Starred values were filed as active, the others as inactive; . = no result shown.

SMILES	TCR-CD3 inh	HTRA1 inh	PRMT1 inh	mABHD4 FP	SIAE primary	SIAE inh conf
Cc1ccc2[nH]cc(S(=O)(=O)c3ccc(C)c(C)c3)c(=O)c2c1	3	-1	-1	-1	-1	.
COc1cccc(Nc2nc(-c3cccc(N4C(=O)c5ccccc5C4=O)c3)cs2)c1	2	-1	0	11	24*	-1
CCOc1ccc(NC(=S)Nc2cccc3ccccc23)cc1	3	1	2	0	18*	0
COc1ccc(N2CCN(C(=O)COC(=O)c3ccc(OC(F)F)cc3)CC2)cc1	8	-1	-2	0	-5	.
CCCCc1c(-c2ccccc2OC)ncn1Cc1ccc(F)c(F)c1	9	.	-1	9	6	.
O=C1N=c2ccccc2=C1c1sc(=S)n(NC(=O)c2cccc(O)c2)c1O	2	0	3	26	29*	33*
Cc1sc2ncnc(N3CCC(C(=O)N(CC(C)C)c4nc5ccccc5s4)CC3)c2c1C	5	-2	-3	-1	-4	.
COc1cc(C(=O)N2CCN(C3CCCCC3)CC2)cc(OC)c1OC	6	5	-3	10	18*	10
Cc1ccccc1N1CCN(C2=NC(=O)/C(=C/c3cn[nH]c3-c3ccccc3)S2)CC1	8	-3	0	2	24*	-6
NC(=S)Nc1cccc2cc3ccccc3cc12	-2	27	6	25	19*	7
COc1ccc(NC(=O)c2ccc(NC(=O)COC(=O)c3cnc(C)cn3)cc2)cc1	-4	0	1	2	4	.
O=C1C2CC=CCC2C(=O)N1c1ccc(NCCc2ccccc2F)c([N+](=O)[O-])c1 (stereo unspecified)	6	-1	-4	-1	17*	2
O=[N+]([O-])c1ccc(O)c(-c2nc(-c3ccccc3)c(-c3cccs3)[nH]2)c1	4	2	-3	0	17*	7
CCOc1ccc(S(=O)(=O)n2cnc(C)c2)cc1	-1	10	-6	6	17*	5
CC(C)C(=O)N1CCN(c2ccccc2NC(=O)c2cccc3ccccc23)CC1	1	-2	-1	-5	3	.
CCOc1ccc(CN2CCNC(=O)C2CC(=O)NCc2ccccn2)cc1 (stereo unspecified)	4	-4	2	1	18*	-4
COc1cc(N=Nc2cccc(S(N)(=O)=O)c2)c2ccccc2c1N	1	30	-8	-1	26*	-2
Cn1c(=O)c2c(SCC(=O)Nc3ccccc3F)nc(-c3ccccc3F)nc2n(C)c1=O	3	9	-4	-2	23*	1
Cc1nn(C)c(Cl)c1CN1CCC(CO)(CCOc2ccccc2)CC1	10	5	-8	-2	17*	0
O=C(COc1ccccc1)NC(=S)Nc1cccc2c(O)cccc12	12	2	18	29	25*	4
CCOC(=O)C1=C(C)OC(N)=C(C#N)C1c1cc(SCC)oc1C (stereo unspecified)	8	1	-1	1	19*	-8
CC(=O)N(Cc1ccccc1)Cc1nc2sc(C)c(C)c2c(=O)[nH]1	9	-6	-5	2	9	.
CCC(c1ccccc1)c1noc(CCN(CC)CC)n1 (stereo unspecified)	-3	-1	-2	-4	20*	0
Cc1ccccc1C(=O)N(Cc1cccs1)C1CCS(=O)(=O)C1 (stereo unspecified)	-6	2	0	0	-2	.
COC(=O)CC1C(=O)NCCN1C(=O)CSc1nc2cc(Cl)ccc2o1 (stereo unspecified)	2	-2	-2	-4	21*	3
SMILES	TCR-CD3 inh	HTRA1 inh	PRMT1 inh	mABHD4 FP	SIAE primary	SIAE inh conf
NC(=O)CC[C@H](NC(=O)c1ccc(F)cc1)C(=O)OCC(=O)NCc1ccc2c(c1)OCO2	-7	6	2	2	-3	.
CCOc1ccc(OCCOC(=O)C2CCN(S(=O)(=O)c3ccc(C)c(C)c3)CC2)cc1	0	-16	4	-13	-6	.
O=c1oc2ccccc2cc1-c1nc2c(s1)CCc1ccccc1-2	4	-27	2	-2	6	.
CC1Cc2nc(SCC(=O)NCC3CCCO3)n(C)c(=O)c2S1 (stereo unspecified)	-2	4	6	9	20*	-1
O=C1c2ccccc2CC1Sc1nnc(-c2ccncc2)o1 (stereo unspecified)	7	7	-3	0	1	.
COCCNC(=S)N/N=C(\C)c1ccc(O)cc1	-4	1	0	-7	-1	.
O=C(/C=C/c1ccc([N+](=O)[O-])cc1)c1ccco1	4	0	-3	-2	-3	.
CCCCNC(=O)c1sc(=S)n2c1[nH]c(=O)c1ccc(C(=O)NCCc3ccc(OC)c(OC)c3)cc12	.	3	.	.	.	.
COCCNc1nc(NCC2CCCCC2)c2sc(-c3ccccc3)cc2n1	-4	.	-6	19	20*	32*
CCC(CC)C(=O)NCCCCc1ccccc1	5	4	0	-2	20*	-2
CC(=O)Nc1ccc(NC2=CC(=O)c3ccccc3C2=O)cc1	6	5	-3	3	2	.
Cc1ccc(C(=O)O)cc1NC(=O)CSc1nnc(-c2ccccc2F)n1C1CCCCC1	1	2	3	-2	19*	2
CC/C(Cc1ccccc1)=N\NC(=O)c1cc([N+](=O)[O-])cc([N+](=O)[O-])c1	-4	2	2	7	-3	.
CCOC(=O)c1c(NS(=O)(=O)Cc2ccccc2)sc2c1CCCC2	4	-10	4	9	15	.
CCn1c(CCl)nc2cc(S(=O)(=O)N3CCOCC3)ccc21	2	.	-1	2	18*	7
CCN(CC)c1ccc(NC(=S)NC(=O)c2cccs2)cc1	-6	6	1	11	17*	-1
[O-][n+]1c2ccccc2c2n1CCCN=C2c1ccc(Cl)cc1	7	-4	-1	2	4	.
CCc1nc2ccc(C(=O)Nc3cc(-c4ccccc4)ccc3OC)cn2c1N(CC)CCN(C)C	-7	.	-2	20	-6	.
Nc1ccn([C@@H]2O[C@H](C(=O)N[C@H](Cc3ccccc3)C(=O)N3CCN(C(=O)N4CCCCC4)CC3)[C@@H](O)[C@H]2O)c(=O)n1	-3	.	-3	4	23*	18*
O=C(CCl)NC(Cc1c[nH]c2ccc(OCc3ccccc3)cc12)C(=O)O (stereo unspecified)	5	4	-2	2	3	.
O=C(OCc1cn(Cc2ccc(F)cc2)nn1)N1CCCC1	.	.	6	-7	-2	.
CC(C)C(OC(=O)CN1C(=O)COc2ccccc21)C(=O)NC1CCCCC1 (stereo unspecified)	0	-1	0	7	18*	-2
